Assay outcomes as filed in PubChem BioAssay.
T cruzi repl: T. cruzi replication inhibition. 1.4% of 300,000 active. inhibition, % (test concentration not listed). AID 1885. T. cruzi beta-gal in NIH3T3, luminescence, 90 h;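 active = mean inhibition across valid replicates above about 55%, limit read from the data; inconclusive = mean below that limit but half or more replicates reach it; inactive = mean below it, under half of replicates reach it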;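 note: signal also drops with host cell toxicity which is not excluded here; 0% = plate median of DMSO wells and 100% = zero luminescence signal; higher percent means less beta-gal luminescence so fewer parasites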
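Assay system: NIH/3T3 fibroblasts plus reporter T. cruzi. Amount: NIH/3T3 cells, 5,000 per well. Buffer or medium: DMEM, 2% fetal bovine serum. Doses: compound pinned at 50 nL/well, DMSO. Schedule: ≥90 h infection period, 3 h prior cell attachment. Signal: luminescent β-galactosidase signal after 60 min lysis. Read-out: parasite load inhibition, %.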
Calb FLC: C. albicans growth modulation with fluconazole | growth inhibition, % (concentration not given with the values) | C. albicans CaCi-2 + fluconazole, Alamar Blue growth, 48 h | 0.57% of 300,000 active;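 active = growth inhibition above about 58% in most replicates, limit read from the data, passing the limit was not always enough; inconclusive = exactly half the replicates above a set limit; inactive = most replicates below a set limit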;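 note: all wells also contain fluconazole at 8 µg/ml as a sub-toxic cotreatment; 0% = median of DMSO wells and 100% = median of geldanamycin control wells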
Beta cell apopt: beta cell apoptosis inhibition; 0.8% of 300,000 active; INS-1E cytokine-induced death, ATP luminescence, 48 h; percent of positive-control rescue, neutral wells zero; protection from apoptosis, % (test concentration not listed);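 active = Every replicate reaches about 75%, or at least half do and their mean reaches it too, limit read from the data; inconclusive = At least half of replicates reach the limit but their mean does not; inactive = Under half of replicates reach the limit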;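 note: 0% = cytokine-treated negative control wells and 100% = positive control rescue; higher means more ATP so stronger rescue from cytokine killing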
NLRP3 yeast inh: inhibitors of NALP3 inflammasome in yeast. Yeast reconstituted NLRP3/ASC/caspase-1, beta-gal luminescence, 24 h. inhibition, % at 10 µM. 0.39% of 330,000 active. AID 2825;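 active = inhibition of 50% or more; inactive = inhibition below 50%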;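 note: plate controls were induced DMSO wells for no effect and uninduced yeast grown without galactose for full effect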
Mdm2-MdmX inh: inhibitors of human Mdm2/MdmX interaction. AID 485346. inhibition, % at 8 µM. O15151+Q00987. SaOS-2 split-luciferase Mdm2/MdmX complementation, luminescence. 3% of 330,000 active;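 active = inhibition of at least 50% at 8 µM in the primary screen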
Target sequence (O15151 whole entry, looked up): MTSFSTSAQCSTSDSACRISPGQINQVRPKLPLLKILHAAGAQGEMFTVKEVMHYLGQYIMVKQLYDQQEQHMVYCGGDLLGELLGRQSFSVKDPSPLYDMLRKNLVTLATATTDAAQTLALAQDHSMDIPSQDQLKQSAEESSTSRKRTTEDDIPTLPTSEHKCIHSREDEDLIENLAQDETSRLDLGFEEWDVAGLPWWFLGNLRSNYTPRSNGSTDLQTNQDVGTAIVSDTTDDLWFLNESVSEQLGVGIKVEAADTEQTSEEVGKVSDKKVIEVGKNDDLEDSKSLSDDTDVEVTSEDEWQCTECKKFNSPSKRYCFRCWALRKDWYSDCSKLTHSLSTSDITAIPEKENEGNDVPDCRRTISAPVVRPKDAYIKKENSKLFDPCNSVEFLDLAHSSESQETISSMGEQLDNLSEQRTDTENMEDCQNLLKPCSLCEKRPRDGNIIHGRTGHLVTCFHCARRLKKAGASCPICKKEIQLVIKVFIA
Target sequence (Q00987 whole entry, looked up): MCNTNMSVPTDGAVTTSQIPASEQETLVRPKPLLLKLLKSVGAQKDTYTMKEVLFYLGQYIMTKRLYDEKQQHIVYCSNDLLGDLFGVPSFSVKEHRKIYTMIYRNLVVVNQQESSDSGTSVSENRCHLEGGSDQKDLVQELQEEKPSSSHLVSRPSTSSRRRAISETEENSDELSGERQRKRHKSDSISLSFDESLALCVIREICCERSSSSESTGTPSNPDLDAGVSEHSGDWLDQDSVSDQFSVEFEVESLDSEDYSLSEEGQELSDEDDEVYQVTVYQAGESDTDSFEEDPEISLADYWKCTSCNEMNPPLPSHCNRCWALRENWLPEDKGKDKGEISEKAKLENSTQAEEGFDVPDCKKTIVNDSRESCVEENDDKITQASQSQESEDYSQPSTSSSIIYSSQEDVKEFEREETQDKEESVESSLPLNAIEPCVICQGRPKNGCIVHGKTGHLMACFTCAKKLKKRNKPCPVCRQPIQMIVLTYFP
CSC inhib: blocks cancer stem cells | 1.1% of 300,000 active | cancer stem cell-like cells viability, luminescence | AID 2717 | inhibition, % at 7.5 µM; in the data active = inhibition above about 75%; inconclusive = no clear call, values can overlap the other calls; tested in HMLE shEcad cells
An asterisk follows results filed as active; ? = inconclusive; . = no result shown. Rows were chosen to be rich in hits. Some 5.3% of all compounds tested hit in one or more screens of this group.

SMILES	T cruzi repl	Calb FLC	Beta cell apopt	NLRP3 yeast inh	Mdm2-MdmX inh	CSC inhib
CC(C)(Oc1ccc(Cl)cc1)C(=O)NC1=NN(c2ccccc2)C(=O)C1	-8	27	-2	6	17	112*
COc1ccc(C(=O)CN2C(=O)c3ccccc3S2(=O)=O)cc1Br	0	-2	-2	29	23	-4
Cc1ccc(C(c2c(C)[nH][nH]c2=O)c2c(C)[nH][nH]c2=O)cc1[N+](=O)[O-]	-3	-5	-3	4	-26	-14
COc1cc(C)c(N)cc1C(C)C	67*	-3	-1	0	20	-15
O=c1[nH]c(CN2CCN(c3ccccc3O)CC2)nc2scc(-c3ccccc3Cl)c12	49	4	-6	3	-6	4
OC1CCN(c2cc(-c3ccccc3)nc3cc(-c4ccc(F)cc4)nn23)CC1	38	15	9	21	17	88*
Cc1ccc(C(=O)NNC(=O)c2cc3ccccc3cc2O)cc1	0	91*	-2	18	26	17
Cc1cc(Nc2cccc(F)c2)nc(-c2ccccc2O)n1	56*	-10	1	-18	34	102*
COc1ccc(Cn2ccnc2)cc1Br	20	-11	-10	-4	4	-12
CCOC(=O)c1sc(NC(=S)NC(=O)c2ccccc2Cl)c(C(=O)OCC)c1C	13	-1	-1	4	25	8
Cc1c(C(=O)N(Cc2ccccc2)C(C)C)oc2ccc(S(=O)(=O)N3CCOCC3)cc12	11	-2	90*	2	13	7
O=C(CN1CCCCC1)Nc1cc(Cl)ccc1Oc1ccccc1	-4	-3	-4	-2	6	72
Cc1cc(C)cc(CSCC(=O)NN=C2CCCCCC2)c1	2	-6	-1	5	0	-7
CC1(C)SC(=S)N(/N=C/c2ccc(O)cc2)C1N(O)C(=O)Nc1ccc([N+](=O)[O-])cc1 (configuration not stated)	1	-3	0	-1	18	7
O=[N+]([O-])c1ccc(N2CCCCC2)cc1NCCOc1ccccc1	9	4	-5	11	9	20
Cc1ccc(NC(=O)Cn2c(O)c(N=NC(=O)c3ccncc3)c3ccccc32)cc1	12	0	-3	5	-17	-12
CCCc1nnc(SCC(=O)N2CCCC(C)C2)n1CCCOC (configuration not stated)	-3	-6	3	13	9	7
NNC(=S)Nc1cccc(Cl)c1	2	92*	0	21	-12	-14
CSCCC(NC(=O)c1ccccc1Br)C(=O)NNC(=O)c1csc(N2CCOCC2)n1 (configuration not stated)	-8	.	-5	20	13	-7
CCO[C@@H]1OC(C(=O)N2CCN(Cc3ccc4c(c3)OCO4)CC2)=C[C@H](c2coc3ccccc3c2=O)[C@H]1CCCO	24	-10	0	1	6	-10
CCCOc1ccc(C(=O)N2CCN(c3ccc(N)cc3Cl)CC2)cc1	4	-19	4	-1	-18	76*
COc1ccc(Br)cc1C(=O)Nc1ccccc1N1CCN(C(=O)c2ccccc2)CC1	59*	1	18	6	10	7
Cc1cccc(NC(=O)CC2C(=O)NC3CCCCC3N2C(=O)c2ccccc2Cl)c1 (configuration not stated)	-12	-2	-9	8	16	-10
O=C(Nc1ccc([N+](=O)[O-])cc1)/C(=C/c1cccc([N+](=O)[O-])c1)NC(=O)C1CCCCC1	32	7	13	1	27	-8
Cc1ccc(SC2=C(Sc3ccc(C)cc3)C(=O)c3ccccc3C2=O)cc1	-29	-5	-23	33	11	78*
SMILES	T cruzi repl	Calb FLC	Beta cell apopt	NLRP3 yeast inh	Mdm2-MdmX inh	CSC inhib
COc1ccc(C(=O)C2CCCN(Cc3ccc4nonc4c3)C2)c(OC)c1 (configuration not stated)	70*	16	-2	19	8	2
CC1(C)Cc2c(C#N)c(NC3CCCCC3)nc(-c3ccco3)c2CO1	9	21	-3	9	-2	77*
CCCN1C(=O)c2ccccc2NC1c1ccc(OC)cc1OC (configuration not stated)	1	2	-2	4	-25	-7
O=C(NCCNC(=O)C(c1ccccc1)c1ccccc1)c1ccco1	-19	111*	.	-2	13	-2
O=[N+]([O-])c1ccc(N/N=C\c2cccn2-c2ccccc2)nc1	21	7	-9	35	41	36
COc1ccccc1N1C(C)=CC(=C(C#N)c2nc3ccccc3s2)C=C1C	?	8	128*	20	37	32
CCn1c2ccccc2c2cc([N+](=O)[O-])ccc21	-3	16	0	12	-4	-1
CCC(C)Sc1ccc(-c2nc3ccc(C)cn3c2NC2CCCCC2)cc1 (configuration not stated)	72*	0	40	30	34	49
COc1ccc([C@@H]2CC(=O)c3c(O)cc(O)cc3O2)cc1O	.	.	1	9	2	2
CCCc1ccc(-c2cc(NC(=O)CSc3nnc(N)s3)n(-c3ccccc3)n2)cc1	28	?	7	18	-84	85*
CCSc1ncc(/C=N/Nc2ccc(Cl)cc2)n1C	34	-1	0	35	-193	93*
O=C(N/N=C/c1ccsc1)c1cc(-c2cccs2)nc2ccccc12	-17	-5	8	22	23	54
O=[N+]([O-])c1cc([N+](=O)[O-])c2n[nH]c(-c3ccccc3)c2c1	71*	42	14	38	7	4
O=C(CSc1nc(=O)n2ccccc2n1)N1N=C(c2cccs2)CC1c1ccc(F)cc1 (configuration not stated)	58*	-16	.	-5	21	-2
Cc1cc(C(=O)N2CCCC(N3CCN(c4ccccc4C)CC3)C2)n(C)n1 (configuration not stated)	59*	-9	-3	-11	8	2
C=CCn1c(O)c(N=NC(=S)Nc2ccccc2C)c2cc(S(=O)(=O)N3CCOCC3)ccc21	40	106*	55	1	39	31
COc1ccc(C(=O)C2CCCN(Cc3cnc(N4CCOCC4)s3)C2)c(OC)c1 (configuration not stated)	61*	3	-8	1	17	-12
CCOC(=O)CN1CCC(c2cc(-c3ccc(Cl)cc3)n[nH]2)CC1	28	-8	-3	5	-4	4
CCN(c1ccccc1)c1nc(C#N)nc(N(CC)c2ccccc2)n1	42	6	-3	6	37	90*
N=c1c2c(n(Cc3ccc(Br)cc3)c3c1CCC3)CCCC2	67*	21	115*	-14	43	13
